Measurements published in ChEMBL document CHEMBL2346541, “Synthesis and evaluation of quinazoline derivatives as phosphodiesterase 7 inhibitors” (Bioorg Med Chem, 2013).

Molecular target: Phosphodiesterase 7 (Homo sapiens, UniProt Q13946+Q9NP56)
Test: Inhibition of PDE7 catalytic domain (unknown origin) using [3H]-cAMP as substrate after 1 hr by scintillation proximity assay
Type: protein assay
In short: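 Test compounds were dissolved in DMSO (10 mM stock) and run as a dilution series. It was stirred 1 h at room temperature, stopped with PDE SPA beads, settled 20 min and counted. Assays were run in triplicate, and IC50 was calculated.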

Compound	IC50
Cc1nc(SCc2ccc(-c3ccccc3-c3nn[nH]n3)cc2)c2ccccc2n1	11 µM
CC(C)c1nc(SCc2ccc(-c3ccccc3C(=O)O)cc2)c2ccccc2n1	44 µM
CC(C)c1nc(SCc2ccc(-c3cccc(C(=O)O)c3)cc2)c2ccccc2n1	0.85 µM
CC(C)c1nc(SCc2ccc(-c3ccc(C(=O)O)cc3)cc2)c2ccccc2n1	0.93 µM
Clc1ccc(-c2nc(SCc3ccc(-c4ccccc4-c4nnn[nH]4)cc3)c3ccccc3n2)cc1	12 µM
Brc1cc(Br)c2c(SCc3ccc(-c4cccc(-c5nnn[nH]5)c4)cc3)nc(CCc3ccccc3)nc2c1	> 100 µM
COc1cc2c(SCc3ccc(-c4ccccc4-c4nnn[nH]4)cc3)nc(CCc3ccccc3)nc2c(OC)c1OC	3.6 µM
N#Cc1ccccc1-c1ccc(CSc2ncnc3ccccc23)cc1	> 100 µM
Cc1nc(SCc2ccc(-c3ccccc3C#N)cc2)c2ccccc2n1	> 100 µM
N#Cc1ccccc1-c1ccc(CSc2nc(C(Cl)(Cl)Cl)nc3ccccc23)cc1	> 100 µM
CC(C)c1nc(SCc2ccc(-c3ccccc3C#N)cc2)c2ccccc2n1	> 100 µM
N#Cc1ccccc1-c1ccc(CSc2nc(SCc3ccccc3)nc3ccccc23)cc1	ND(Insoluble)
N#Cc1ccccc1-c1ccc(CSc2nc(SCc3ccc(F)cc3)nc3ccccc23)cc1	> 100 µM
N#Cc1ccccc1-c1ccc(CSc2nc(SCc3ccc([N+](=O)[O-])cc3)nc3ccccc23)cc1	> 100 µM
COC(=O)c1ccccc1-c1ccc(CSc2nc(C(C)C)nc3ccccc23)cc1	> 100 µM
COC(=O)c1cccc(-c2ccc(CSc3nc(C(C)C)nc4ccccc34)cc2)c1	> 100 µM
COC(=O)c1ccc(-c2ccc(CSc3nc(C(C)C)nc4ccccc34)cc2)cc1	33 µM
c1ccc(CSc2nc(SCc3ccc(-c4ccccc4-c4nnn[nH]4)cc3)c3ccccc3n2)cc1	7.1 µM
Fc1ccc(CSc2nc(SCc3ccc(-c4ccccc4-c4nnn[nH]4)cc3)c3ccccc3n2)cc1	6.8 µM
O=[N+]([O-])c1ccc(CSc2nc(SCc3ccc(-c4ccccc4-c4nnn[nH]4)cc3)c3ccccc3n2)cc1	4.9 µM
COc1cccc(CSc2nc(SCc3ccc(-c4ccccc4-c4nnn[nH]4)cc3)c3ccccc3n2)c1	3.3 µM
c1ccc(-c2nnn[nH]2)c(-c2ccc(CSc3nc(SCc4ccc(-c5ccccc5-c5nnn[nH]5)cc4)c4ccccc4n3)cc2)c1	ND(Insoluble)
c1cc(-c2ccc(CSc3ncnc4ccccc34)cc2)cc(-c2nnn[nH]2)c1	8.2 µM
c1ccc2c(SCc3ccc(-c4ccc(-c5nnn[nH]5)cc4)cc3)ncnc2c1	7.2 µM
Cc1nc(SCc2ccc(-c3cccc(-c4nnn[nH]4)c3)cc2)c2ccccc2n1	2.5 µM
Cc1nc(SCc2ccc(-c3ccc(-c4nnn[nH]4)cc3)cc2)c2ccccc2n1	8 µM
ClC(Cl)(Cl)c1nc(SCc2ccc(-c3ccccc3-c3nnn[nH]3)cc2)c2ccccc2n1	2.6 µM
CC(C)c1nc(SCc2ccc(-c3cccc(-c4nnn[nH]4)c3)cc2)c2ccccc2n1	0.89 µM
CC(C)c1nc(SCc2ccc(-c3ccccc3-c3nn[nH]n3)cc2)c2ccccc2n1	0.77 µM
